PAFAH1B2 inh = PAFAH1B2 enzyme inhibitors, primary screen, biochemical, fluorescence polarization, human. inhibition, % at 3.39 µM. hit rate 1.2% among 340,000. recombinant PAFAH1B2, FP-rhodamine activity probe. Platelet-activating factor acetylhydrolase IB subunit alpha2 (Homo sapiens), P68402;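 active means inhibition above the mean of all tested compounds plus 3 SD, cut at about 24% in these data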;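 further: 0% = enzyme with DMSO and 100% = wells lacking PAFAH1B2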
GRIN3A LBD mod = binders of NR3A ligand-binding domain, primary screen, biophysical, differential scanning fluorimetry, uHTS. Tm shift relative to glycine control, % at 25 µM. NR3A LBD differential scanning fluorimetry, Tm shift; 0% = protein alone, 100% = glycine-bound protein. Glutamate receptor ionotropic, NMDA 3A (GRIN3A) ligand-binding domain. AID 1259313, 2017. hit rate 2.5% among 340,000;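 active means melting temperature shift of at least 10% of the positive control shift, at one fixed dose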
UCH37 DUB inh = inhibitors of human UCH37 deubiquitinase, primary screen, biochemical, Ub-AMC cleavage, fluorescence; Ubiquitin carboxyl-terminal hydrolase isozyme L5 (Homo sapiens), Q9Y5K5; purified proteasome/UCH37; inhibition, % (test concentration not listed); hit rate 0.33% among 330,000;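 active means mean inhibition over replicate wells above about 20%, limit read from the data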;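 further: 0% = compound-free wells with enzyme and 100% = wells lacking proteasome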
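Material: Human UCH37 enzyme supplied as purified proteasome complex | Schedule: 30 min compound-proteasome preincubation then 25 min substrate reaction, room temperature | Detection: AMC fluorescence from Ub-AMC cleavage, excitation 355 nm, emission 460 nm | Benchmarks: Wells without proteasome as full block, compound-free enzyme plus substrate as uninhibited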
PAFAH1B3 inh = PAFAH1B3 enzyme inhibitors, primary screen, biochemical, fluorescence polarization, human | recombinant PAFAH1B3, FP-rhodamine probe | Platelet-activating factor acetylhydrolase IB subunit alpha1 (Homo sapiens), Q15102 | hit rate 0.28% among 340,000 | inhibition, % at 3.39 µM;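 active means inhibition above the screen-wide average of all tested compounds plus 3 SD, cut at about 25% in these data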;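 further: 0% = enzyme with DMSO only and 100% = wells lacking PAFAH1B3 protein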
Target sequence (Q15102 whole entry, looked up): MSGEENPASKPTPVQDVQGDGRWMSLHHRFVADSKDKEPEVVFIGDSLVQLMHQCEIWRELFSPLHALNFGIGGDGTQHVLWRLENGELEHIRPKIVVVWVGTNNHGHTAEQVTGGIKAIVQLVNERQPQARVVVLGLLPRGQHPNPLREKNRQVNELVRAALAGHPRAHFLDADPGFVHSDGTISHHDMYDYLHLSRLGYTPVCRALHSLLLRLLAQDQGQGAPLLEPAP
pPAFAH FP inh = pPAFAH enzyme inhibitors, primary screen, biochemical, fluorescence polarization, human. Platelet-activating factor acetylhydrolase (Homo sapiens), Q13093. recombinant pPAFAH, FP-rhodamine probe fluorescence polarization. inhibition, % at 3.39 µM. hit rate 1.5% among 330,000. AID 463082, 2010;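 active means inhibition above the mean inhibition across the screen plus 3 SD, cut at about 25% in these data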;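 further: inhibitors block binding of the rhodamine activity-based probe so polarization drops; 0% = enzyme with DMSO and 100% = wells lacking pPAFAH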
Target sequence (Q13093 whole entry, looked up): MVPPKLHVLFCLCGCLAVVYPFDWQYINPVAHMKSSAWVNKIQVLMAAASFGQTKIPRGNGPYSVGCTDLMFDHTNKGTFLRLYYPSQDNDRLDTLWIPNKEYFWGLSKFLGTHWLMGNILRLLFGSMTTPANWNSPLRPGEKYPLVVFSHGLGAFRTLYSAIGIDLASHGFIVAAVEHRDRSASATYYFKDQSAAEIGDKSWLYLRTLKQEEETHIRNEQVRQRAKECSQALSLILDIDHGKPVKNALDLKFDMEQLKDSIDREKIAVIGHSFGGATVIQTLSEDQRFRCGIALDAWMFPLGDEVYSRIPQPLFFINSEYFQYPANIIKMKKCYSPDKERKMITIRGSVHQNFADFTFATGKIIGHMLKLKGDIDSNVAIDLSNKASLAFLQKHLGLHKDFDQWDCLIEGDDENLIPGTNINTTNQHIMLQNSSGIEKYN
PAFAH2 FP inh = PAFAH2 enzyme inhibitors, primary screen, biochemical, fluorescence polarization, human; recombinant PAFAH2, FP-rhodamine activity probe; hit rate 0.99% among 340,000; Platelet-activating factor acetylhydrolase 2, cytoplasmic (Homo sapiens), Q99487; inhibition, % at 3.39 µM;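 active means inhibition above the mean over all tested compounds plus 3 SD, cut at about 30% in these data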;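 further: inhibitors block probe labeling of enzyme so polarization drops; 0% = enzyme with DMSO and 100% = wells lacking PAFAH2 protein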
PAFAH2 FP conf = PAFAH2 enzyme inhibitors, confirmation, biochemical, fluorescence polarization, human. shares compounds with PAFAH2 FP inh. recombinant PAFAH2, FP-rhodamine activity probe. inhibition, % at 3.39 µM. hit rate 65% among 2,300. AID 493030, 2011;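 active means mean inhibition over three repeats above a set limit taken from the earlier primary screen, cut at about 30% in these data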;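 further: inhibitor blocks binding of rhodamine activity probe so polarization falls; 0% = enzyme with DMSO and 100% = wells lacking PAFAH2 protein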
Starred values were filed as active, the others as inactive. Compounds with a hit are over-represented: about 4.8% of the library has one in this group of screens.

For CCCCCCCCCC(=O)NN=Cc1ccc(C)s1 the results were UCH37 DUB inh 4.2.
Screening Cc1cccc(C)c1-n1c(C)cc(/C=N/NC(=O)CSc2ncccn2)c1C returned PAFAH1B2 inh 3.2, GRIN3A LBD mod -2.1, PAFAH1B3 inh 0.9, pPAFAH FP inh 12.4, PAFAH2 FP inh 38.1* and PAFAH2 FP conf 24.0.
Screening O=C(COC(=O)c1ccc2c(c1)OCO2)Nc1ccccc1OC(F)F returned PAFAH1B2 inh 2.6, GRIN3A LBD mod -1.6, UCH37 DUB inh 3.0, PAFAH1B3 inh 4.8, pPAFAH FP inh 12.1, PAFAH2 FP inh 47.4* and PAFAH2 FP conf 46.3*.
Screening CC(C)(C)NC(=O)C(=O)NN=Cc1ccc(Br)cc1 returned UCH37 DUB inh -4.3.
CCc1cccc(CC)c1NC(=O)COC(=O)CC1c2ccccc2CCN1S(=O)(=O)c1ccc(F)cc1 (centres undefined) was read as PAFAH1B2 inh 7.2, GRIN3A LBD mod -3.1, PAFAH1B3 inh 2.1, pPAFAH FP inh 19.4 and PAFAH2 FP inh 14.5.
`CC(C)c1ccc(NC(=O)COC(=O)C2CCCCC2)cc1` gave PAFAH1B2 inh 1.5, GRIN3A LBD mod -0.8, UCH37 DUB inh 7.8, PAFAH1B3 inh 2.3, pPAFAH FP inh 7.3, PAFAH2 FP inh 45.5* and PAFAH2 FP conf 28.9.
`CCn1c(=N)n(CC(O)c2ccco2)c2ccccc21` (centres undefined) gave PAFAH1B2 inh 3.8, GRIN3A LBD mod -1.4, UCH37 DUB inh 1.5, PAFAH1B3 inh 4.9, pPAFAH FP inh 5.0 and PAFAH2 FP inh -2.6.
`COC(C(=O)NN=C(C)c1ccc(C(C)(C)C)cc1)c1ccccc1` (centres undefined) gave UCH37 DUB inh 0.8.
`COc1cccc(NC(=O)COC(=O)C2CC3CCCC(C2)C3=O)c1` (centres undefined) gave PAFAH1B2 inh 9.4, GRIN3A LBD mod -0.8, UCH37 DUB inh -0.6, PAFAH1B3 inh -1.6, pPAFAH FP inh -2.5, PAFAH2 FP inh 58.1* and PAFAH2 FP conf 54.2*.
Cc1ccc(C(=O)NCC(=O)OCC(=O)NC2CCCC(C)C2C)s1 (centres undefined) was read as PAFAH1B2 inh 4.2, GRIN3A LBD mod 0.2, UCH37 DUB inh 5.9, PAFAH1B3 inh -6.0, pPAFAH FP inh 2.2, PAFAH2 FP inh 47.9* and PAFAH2 FP conf 31.4*.
For O=C(OCC(=O)C12CC3CC(CC(C3)C1)C2)c1ccc(CO)cc1 the results were PAFAH1B2 inh 18.5, GRIN3A LBD mod 0.2, UCH37 DUB inh 3.1, PAFAH1B3 inh 5.1, pPAFAH FP inh -0.3, PAFAH2 FP inh 80.2* and PAFAH2 FP conf 83.0*.
For Cc1c(Cl)cccc1N=Cc1ccc([N+](=O)[O-])s1 the results were PAFAH1B2 inh 13.2, GRIN3A LBD mod -5.4, UCH37 DUB inh 7.6, PAFAH1B3 inh 13.5, pPAFAH FP inh 11.0, PAFAH2 FP inh 71.1* and PAFAH2 FP conf 8.3.
`N/C(Cc1ccc([N+](=O)[O-])cc1)=N\OC(=O)c1ccccc1F` gave PAFAH1B2 inh -2.0, GRIN3A LBD mod 0.8, PAFAH1B3 inh 14.8, pPAFAH FP inh 2.3, PAFAH2 FP inh 38.0* and PAFAH2 FP conf 23.0.
For O=C(COC(=O)c1ccc(CSc2ccc(Cl)cc2)cc1)Nc1ccccc1 the results were PAFAH1B2 inh 8.4, GRIN3A LBD mod -3.0, UCH37 DUB inh 0.6, PAFAH1B3 inh 2.6, pPAFAH FP inh 14.8, PAFAH2 FP inh 34.0* and PAFAH2 FP conf 16.0.
`O=C(NCc1cc([N+](=O)[O-])ccc1O)c1cccnc1Sc1ccccc1Cl` gave PAFAH1B2 inh 0.2, GRIN3A LBD mod -6.3, UCH37 DUB inh 5.4, PAFAH1B3 inh 4.2, pPAFAH FP inh 2.9, PAFAH2 FP inh 39.1* and PAFAH2 FP conf 32.0*.
Screening Cc1cc(=O)[nH]c(SCc2cccc3ccccc23)n1 returned PAFAH1B2 inh 3.9, GRIN3A LBD mod -3.5, UCH37 DUB inh 3.1, PAFAH1B3 inh 8.0, pPAFAH FP inh 0.0, PAFAH2 FP inh 35.5* and PAFAH2 FP conf 24.7.
Screening O=C(CNC(=O)c1ccccc1O)NN=Cc1ccccn1 returned UCH37 DUB inh 4.3.
Screening CCc1ccc(C(C)=NNC(=O)c2ccc(-n3cnnn3)cc2)cc1 returned UCH37 DUB inh 5.6.
`O=C(COC(=O)/C=C/c1ccccc1)NCc1ccc(Cl)cc1` gave PAFAH1B2 inh 0.7, GRIN3A LBD mod -1.5, UCH37 DUB inh -1.3, PAFAH1B3 inh 8.0, pPAFAH FP inh 9.3, PAFAH2 FP inh 33.6* and PAFAH2 FP conf 34.4*.
Screening COc1cc(C(=O)OCC(=O)NC2CC2)ccc1OCCC(C)C returned PAFAH1B2 inh -4.5, GRIN3A LBD mod -0.9, UCH37 DUB inh 2.4, PAFAH1B3 inh 4.6, pPAFAH FP inh 15.0, PAFAH2 FP inh 71.1* and PAFAH2 FP conf 67.7*.
Cc1cccc(NC(=O)COC(=O)c2ccc3c(c2)OCO3)c1C was read as PAFAH1B2 inh 1.6, GRIN3A LBD mod 3.9, UCH37 DUB inh 0.9, PAFAH1B3 inh 10.1, pPAFAH FP inh 1.6, PAFAH2 FP inh 39.8* and PAFAH2 FP conf 42.2*.
For CCc1cc(=O)oc2c3c(cc(OCC(=O)NCCC(=O)O)c12)OC(C)(C)CC3 the results were PAFAH1B2 inh 3.5, GRIN3A LBD mod -2.2, UCH37 DUB inh inactive, PAFAH1B3 inh 1.3, pPAFAH FP inh 23.4, PAFAH2 FP inh 37.9* and PAFAH2 FP conf 23.1.
CCN(CC)S(=O)(=O)c1cccc(C(=O)NN=C(C)c2cccs2)c1 was read as UCH37 DUB inh -3.8.

Source: PubChem
